Measured values reported in publication PMC12248229 (PeerJ, 2025).

How the values were obtained:
[1] = tested on: patients with chronic kidney disease; details: diverse group of patients with chronic kidney disease, ref Fauchier, Fauchier & Angoulvant, 2021, Herrington et al., 2023, Santos-Gallego et al., Wanner et al., 2016; cited from earlier work
Ugt1a7 = assay: qRT-PCR mRNA expression in rat liver and intestine after 7 days of dosing; type: in vivo; details: after multiple doses
How it was run: (§1)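 Rats (n = 6/group) gavaged daily for 7 days with test compound: 2.5 or 1 mg/kg in 0.5% CMC-Na, or 100 mg/kg in 0.5% CMC-Na with 5% DMSO. Liver and intestine harvested under chloral hydrate and stored at −80 °C. TRNzol RNA extraction; 1 μg RNA reverse-transcribed. qPCR: 95 °C 15 min, then 40 cycles of 95 °C 10 s/60 °C 32 s. […] reference; 2^−ΔΔCT.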

[2] = Stability of analytes in rat plasma; type: physicochemical; details: n = 6
Oatp1b2 = assay: qRT-PCR mRNA expression in rat liver after 7 days of dosing; type: in vivo; details: after multiple doses
How it was run: as §1

[3] = cited from earlier work
in vivo = type: in vivo, Sprague-Dawley (SD) rats; details: for half-life: t1/2, rats
P-gp = assay: qRT-PCR mRNA expression in rat liver and intestine after 7 days of dosing; type: in vivo; details: after multiple doses
How it was run: as §1

[4] = Autosampler (15 °C) for 6 h, nominal 15 ng/mL
[5] = Autosampler (15 °C) for 6 h, nominal 800 ng/mL
[6] = Autosampler (15 °C) for 6 h, nominal 1,500 ng/mL
[7] = Room temperature for 4 h, nominal 15 ng/mL
[8] = Room temperature for 4 h, nominal 800 ng/mL
[9] = Room temperature for 4 h, nominal 1,500 ng/mL
[10] = Three freeze–thaw cycles (−80 °C to 25 °C), nominal 15 ng/mL
[11] = Three freeze–thaw cycles (−80 °C to 25 °C), nominal 800 ng/mL
[12] = Three freeze–thaw cycles (−80 °C to 25 °C), nominal 1,500 ng/mL
[13] = −80 °C for 30 days, nominal 15 ng/mL
[14] = −80 °C for 30 days, nominal 800 ng/mL
[15] = −80 °C for 30 days, nominal 1,500 ng/mL
[16] = rats, coadministered with sorafenib, versus control group
[17] = rats, empagliflozin […] after sorafenib 100 mg/kg for 7 consecutive days, n = 6

OC[C@H]1O[C@@H](c2ccc(Cl)c(Cc3ccc(O[C@H]4CCOC4)cc3)c2)[C@H](O)[C@@H](O)[C@@H]1O [Empagliflozin]
lowering of the occurrence of cardiovascular death events [1]: 18% | inhibition of mRNA expression of Ugt1a7 (Ugt1a7; rat intestine): no significant inhibition | decrease of mRNA expression of Ugt1a7 (Ugt1a7; rat liver): 40.07% | Stability: Accuracy (RE%) [2, 4]: 4.78% | Stability: Mean ± SD measured concentration [2, 4]: 15.72 ± 0.78 ng/mL | Stability: Accuracy (RE%) [2, 5]: 6.63% | Stability: Mean ± SD measured concentration [2, 5]: 853.00 ± 50.88 ng/mL | Stability: Accuracy (RE%) [2, 6]: 3.89% | Stability: Mean ± SD measured concentration [2, 6]: 1,558.33 ± 99.48 ng/ml | Stability: Accuracy (RE%) [2, 7]: −0.67% | Stability: Mean ± SD measured concentration [2, 7]: 14.90 ± 0.91 ng/mL | Stability: Accuracy (RE%) [2, 8]: 4.71% | Stability: Mean ± SD measured concentration [2, 8]: 837.67 ± 29.62 ng/mL | Stability: Accuracy (RE%) [2, 9]: 2.22% | Stability: Mean ± SD measured concentration [2, 9]: 1,533.33 ± 37.77 ng/ml | Stability: Accuracy (RE%) [2, 10]: −0.67% | Stability: Mean ± SD measured concentration [2, 10]: 14.90 ± 0.91 ng/mL | Stability: Accuracy (RE%) [2, 11]: 6.65% | Stability: Mean ± SD measured concentration [2, 11]: 853.17 ± 38.25 ng/mL | Stability: Accuracy (RE%) [2, 12]: 1.11% | Stability: Mean ± SD measured concentration [2, 12]: 1,516.67 ± 97.50 ng/ml | Stability: Accuracy (RE%) [2, 13]: 1.56% | Stability: Mean ± SD measured concentration [2, 13]: 15.23 ± 1.43 ng/mL | Stability: Accuracy (RE%) [2, 14]: 4.15% | Stability: Mean ± SD measured concentration [2, 14]: 833.17 ± 38.43 ng/mL | Stability: Accuracy (RE%) [2, 15]: −1.78% | Stability: Mean ± SD measured concentration [2, 15]: 1,473.33 ± 93.31 ng/ml | decrease of mRNA expression of Oatp1b2 (Oatp1b2): 37.43% | systemic exposure of each metabolite, of the total drug-related material ([3]; after oral administration, no reference given): less than 10% | time to highest levels in the body ([3]; following a single oral dose, ref Scheen, 2014): 1.0 to 2.0 h | dose eliminated in urine unchanged ([3]; ref Scheen, 2014): 11–19% | AUC(0-t) (in vivo; Sprague-Dawley, rat, in vivo, po, […], AUC0–t, rats, empagliflozin […] after sorafenib 100 mg/kg for 7 consecutive days, n = 6): 563 ± 110 ng·h/mL | AUC(0-inf) (in vivo; Sprague-Dawley, rat, in vivo, po, […], AUC0–∞, rats, empagliflozin […] after sorafenib 100 mg/kg for 7 consecutive days, n = 6): 586 ± 104 ng·h/mL | Cmax (in vivo; Sprague-Dawley, rat, in vivo, po, […], Cmax, rats, empagliflozin […] after sorafenib 100 mg/kg for 7 consecutive days, n = 6): 231 ± 78.5 ng/mL | MRT last (in vivo; Sprague-Dawley, rat, in vivo, po, […], MRT0–t, rats, empagliflozin […] after sorafenib 100 mg/kg for 7 consecutive days, n = 6): 2.86 ± 0.21 h | MRT inf (in vivo; Sprague-Dawley, rat, in vivo, po, […], MRT0–∞, rats, empagliflozin […] after sorafenib 100 mg/kg for 7 consecutive days, n = 6): 3.44 ± 0.52 h | Tmax (in vivo; Sprague-Dawley, rat, in vivo, po, […], rats, empagliflozin […] after sorafenib 100 mg/kg for 7 consecutive days, n = 6): 0.4 ± 0.17 h | Tmax (in vivo; Sprague-Dawley, rat, in vivo, po, […], rats, empagliflozin […] oral, alone, n = 6): 0.28 ± 0.12 h | half-life (in vivo; Sprague-Dawley, rat, in vivo, po, […], empagliflozin […] after sorafenib 100 mg/kg for 7 consecutive days, n = 6): 3.14 ± 1.09 h | half-life (in vivo; Sprague-Dawley, rat, in vivo, po, […], empagliflozin […] oral, alone, n = 6): 5.03 ± 2.29 h | difference in Cmax of empagliflozin (higher than control) (in vivo; rats receiving both drugs versus control group): not statistically significant | decrease of Vz/F of empagliflozin (in vivo; [16]): 50.68% | increase of AUC0–t of empagliflozin (in vivo; [16]): 44.65% | increase of AUC0–∞ of empagliflozin (in vivo; [16]): 30.59% | CLz (in vivo; [17]): 73 ± 12.5 mL/min/kg | Vz (in vivo; [17]): 20.18 ± 8.16 L/kg | Vz (in vivo; rats, empagliflozin […] oral, alone, n = 6): 40.92 ± 16.03 L/kg | decrease of mRNA expression of P-gp (P-gp; rat intestine): 22.77% | decrease of mRNA expression of P-gp (P-gp; rat liver): 61.19%
